Data taken from ChEMBL document CHEMBL2176871, “Development of ligands at γ-aminobutyrric acid type A (GABAA) receptor subtype as new agents for pain relief” (Bioorg Med Chem, 2011).
The source made the active and inactive calls.

Assays:
Mus musculus [1] = test: Analgesic activity in Swiss albino mouse abdominal constriction model assessed as decrease in number of acetic acid-induced writhing at 10 to 30 mg/kg, po after 30 mins; assay type: functional, organism-based; settings: Abdomen
Outline: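 Male Swiss albino mice (23–30 g). Compounds given po in 1% CMC vehicle 30 min before the test. Acetic acid 0.6% injected i.p. at 10 ml/kg. Stretching movements were counted for 10 min, starting 5 min after the acetic acid injection. 8–15 mice per group.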

Rattus norvegicus [2] = test: Antinociceptive activity in Sprague-Dawley rat mononeuropathy pain model assessed as increase in injured paw pressure at 60 mg/kg, po after 30 mins by paw pressure test relative to non-treated control; assay type: functional
Outline: (§1)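 Chronic constriction injury: loose ligatures placed on the common sciatic nerve under chloral hydrate; contralateral sham dissection. Tested 14 days after surgery. Paw pressure applied at 32 g/s; threshold taken as the force causing the first struggle; cut-off 250 g; pretest outliers (<40 g or >75 g) excluded. Oral dosing in 10 ml/kg; read at 15, 30 and 45 min; compared with a CMC-treated group.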

Rattus norvegicus [3] = test: Toxicity in Sprague-Dawley rat mononeuropathy pain model assessed as effect on contralateral paw pressure at 30 mg/kg, po after 15 mins by paw pressure test; assay type: organism-based; design: dose 30 mg/kg, route oral; settings: in vivo, 0.25 h
Outline: (§2)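 Same sciatic-ligation rat model, 14 days after surgery. Threshold measured on the non-operated contralateral hind paw by analgesimeter at 32 g/s; first-struggle endpoint; 250 g cut-off; pretest rats outside 40–75 g rejected. Compound given po in 10 ml/kg; readings at 15, 30 and 45 min.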

Mus musculus [4] = test: Anxiolytic-like activity in Swiss albino mouse at 10 to 30 mg/kg, po after 30 mins by light/dark box test; assay type: functional, organism-based
Outline: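 Male Swiss mice tested in a two-compartment light/dark box. Transfers between compartments and time spent in the lit side recorded. Compound given po 30 min before testing, in 10 ml/kg; flumazenil given i.p. for antagonism; 8 mice per group.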

Rattus norvegicus [5] = test: Toxicity in Sprague-Dawley rat mononeuropathy pain model assessed as effect on contralateral paw pressure at 10 mg/kg, po after 30 mins by paw pressure test; assay type: organism-based; design: dose 10 mg/kg, route oral; settings: in vivo, 0.5 h; outline: as §2
Rattus norvegicus [6] = test: Antinociceptive activity in Sprague-Dawley rat mononeuropathy pain model assessed as increase in injured paw pressure at 60 mg/kg, po after 15 mins by paw pressure test relative to non-treated control; assay type: functional; outline: as §1
Rattus norvegicus [7] = test: Toxicity in Sprague-Dawley rat mononeuropathy pain model assessed as effect on contralateral paw pressure at 60 mg/kg, po after 45 mins by paw pressure test; assay type: organism-based; design: dose 60 mg/kg, route oral; settings: in vivo, 0.75 h; outline: as §2
Rattus norvegicus [8] = test: Antinociceptive activity in Sprague-Dawley rat mononeuropathy pain model assessed as increase in injured paw pressure at 30 mg/kg, po after 45 mins by paw pressure test relative to non-treated control; assay type: functional; outline: as §1

## Cc1cnn2c1n[n+]([O-])c1ccc(OCc3ccccc3)cc12
Mus musculus [1]
  Activity: inactive
Rattus norvegicus [2]
  Activity: 40.8 g
Rattus norvegicus [3]
  Activity: 62.7 g
Mus musculus [4]
  Activity: Active
Rattus norvegicus [5]
  Activity: 62.7 g
Rattus norvegicus [6]
  Activity: 50.1 g
Rattus norvegicus [7]
  Activity: 57.2 g
Rattus norvegicus [8]
  Activity: 35.2 g
